Shown are actives, neighbours in structure and some others; about 3.5% of the full set was active somewhere.
FXIa inh 1536 = factor XIa (human) inhibition | inhibition, % at 5 µM | purified FXIa, Boc-Glu-Ala-Arg-AMC fluorogenic substrate | hit rate 0.14% among 220,000;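 active means inhibition of at least 40%; inactive means inhibition below 40%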;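 further: fluorescence of freed AMC excited at 355 nm; 0% = enzyme without compound and 100% = no enzyme blank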
AHR activator = human AHR activation | AHR-responsive luciferase reporter cells, luminescence | activation, % at 5 µM | P35869 | AID 2796 | hit rate 2.5% among 320,000; in the data active means activation above about 47%;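 further: 0% = vehicle wells and 100% = reference agonist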
Target sequence (P35869 whole entry, looked up): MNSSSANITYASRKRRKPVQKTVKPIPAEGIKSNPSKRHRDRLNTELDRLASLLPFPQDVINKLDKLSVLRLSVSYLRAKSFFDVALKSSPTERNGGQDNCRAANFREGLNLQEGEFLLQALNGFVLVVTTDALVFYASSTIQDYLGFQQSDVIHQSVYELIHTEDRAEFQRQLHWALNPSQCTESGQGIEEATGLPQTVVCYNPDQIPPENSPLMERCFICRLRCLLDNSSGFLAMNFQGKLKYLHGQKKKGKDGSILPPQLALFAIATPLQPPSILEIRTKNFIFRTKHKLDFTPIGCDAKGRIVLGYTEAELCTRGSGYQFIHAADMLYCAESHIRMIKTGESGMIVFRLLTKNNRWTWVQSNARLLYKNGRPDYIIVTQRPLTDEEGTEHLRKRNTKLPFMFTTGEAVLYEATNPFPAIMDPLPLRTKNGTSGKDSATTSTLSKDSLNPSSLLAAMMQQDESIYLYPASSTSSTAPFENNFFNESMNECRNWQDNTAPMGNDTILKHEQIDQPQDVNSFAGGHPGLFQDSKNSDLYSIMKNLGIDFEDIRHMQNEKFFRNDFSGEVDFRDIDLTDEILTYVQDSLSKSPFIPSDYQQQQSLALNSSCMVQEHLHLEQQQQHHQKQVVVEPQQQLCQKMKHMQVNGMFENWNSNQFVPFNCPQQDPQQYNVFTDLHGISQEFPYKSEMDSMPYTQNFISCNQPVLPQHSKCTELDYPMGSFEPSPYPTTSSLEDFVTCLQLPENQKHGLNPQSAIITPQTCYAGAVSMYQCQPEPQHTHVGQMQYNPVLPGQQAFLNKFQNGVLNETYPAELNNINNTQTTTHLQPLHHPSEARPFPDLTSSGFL
Thrombin inh = inhibitors of human thrombin; AID 1046; alpha-thrombin, Boc-VPR-AMC fluorogenic substrate cleavage; hit rate 0.26% among 220,000; inhibition, % at 5 µM; P00734;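 active means inhibition at or above 40%; inactive means inhibition below 40%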;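 further: 0% = enzyme with no compound and 100% = wells without enzyme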
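Assay system: human alpha-thrombin enzyme. Reagent: Boc-VPR-AMC substrate, 15 µM final. Compound dosing: one concentration per compound, 5 µM, with 0.2% DMSO. Incubation: room-temperature reaction. Technique: AMC fluorescence, 355/460 nm. Measure: % inhibition relative to enzyme controls and enzyme-free blanks.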
STAT3 activator = STAT3 signaling activation; U3A cells, IL-6 STAT3-luciferase reporter, luminescence; 100% = signal with IL-6 EC80 alone; activation (% of control), % at 5.6 µM; hit rate 0.91% among 190,000; AID 871;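 active means activation above the screen-wide mean of compound activation plus 3 SD, cut at about 130% in these data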;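 further: 0% = background luminescence of wells with medium and substrate only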
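Material: human U3A cells carrying STAT3-luciferase construct. Measured by: reporter luminescence signal. Timing: compound 1 h, then IL-6 6 h at 37 °C.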
hK5 inh = kallikrein 5 (human) inhibition; hit rate 0.59% among 210,000; Q9Y337; recombinant hK5, fluorogenic AMC substrate cleavage; AID 873; inhibition, % at 5 µM;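 active means inhibition of 40% or more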;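 further: 0% = enzyme controls without compound and 100% = no-enzyme blanks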
FXIIa inh 1536 = inhibitors of human coagulation factor XIIa; P00748; purified FXIIa, Boc-QGR-AMC fluorogenic substrate, 2 h; inhibition, % at 5 µM; hit rate 0.3% among 220,000; in the data active means inhibition above about 40%;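 further: 0% = enzyme with no compound and 100% = blank without enzyme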
An asterisk follows results filed as active; / = no result given.

SMILES	FXIa inh 1536	AHR activator	Thrombin inh	STAT3 activator	hK5 inh	FXIIa inh 1536
Cc1cc(C)c2c(-n3cccc3)c(C(=O)O)sc2n1	4	2	3	101	-4	5
CCN(CC)CCN(C(=O)c1ccc2c(c1)CCCC2)c1nc2c(C)cccc2s1	/	-1	/	/	/	/
Cc1cccc(/C(N)=N/OC(=O)c2ccc(Cl)cc2Cl)c1	2	42	0	100	-18	14
OC1=C(O)c2nc3cc(F)ccc3nc21	-4	14	-4	/	-5	13
O=C(Nc1ccccc1)Nc1ccccn1	-2	14	-6	92	-10	9
C=CCNc1ncnc2c1[nH]c1ccc(C)cc12	-4	105*	-7	74	-5	8
COc1cc2nc(=S)n3[nH]c(CCn4nc(C)cc4C)nc3c2cc1OC	10	1	-1	78	18	18
Cc1cc(C)c(C)c(OCC(O)CN2CCN(c3ccccn3)CC2)c1 (stereo unspecified)	/	1	/	/	/	/
CCOC(=O)c1c(O)c2cc(Cl)ccc2n(CC)c1=O	32	4	34	/	27	50*
COc1cccc(/C(O)=C2/C(=O)C(=O)N(CCCN3CCOCC3)C2c2ccncc2)c1 (stereo unspecified)	-3	2	1	106	117*	-4
CN(C)CCNC(=O)Cn1ccc2cc(S(=O)(=O)N3CCCCCC3)ccc21	/	-1	/	/	/	/
Cc1cc(=O)oc2c(C(=O)/C=C/c3ccccc3)c(O)ccc12	18	25	-3	111	-28	17
O=C(CN(C(=O)CSc1nnc(COc2ccccc2)o1)c1ccc(F)cc1)NC1CCCC1	-3	-4	-2	99	2	-6
O=C(Cc1ccc(F)cc1)N/N=C/c1ccncc1	19	13	30	102	55*	36
COc1ccc(OCCCc2c(C)n[nH]c2C)cc1	-6	-2	25	95	55*	-11
Cc1cc(NC(=O)c2c(-c3c(F)cccc3Cl)noc2C)no1	33	-1	18	/	20	21
COCCOc1ccc(C(F)(F)F)cc1NC(=O)c1ccccc1F	4	61*	0	87	-23	8
CCc1ccc(-c2cc(C(=O)N/N=C/c3c[nH]c4ccccc34)[nH]n2)cc1	5	55*	3	76	5	11
CCn1c(SCC(=O)c2c(N)n(C3CC3)c(=O)[nH]c2=O)nc2cc(S(N)(=O)=O)ccc21	/	0	/	/	/	/
O=C(CCc1nc(-c2ccccn2)no1)NCc1ccc2c(c1)OCO2	1	21	2	/	-5	12
CCOC(=O)C(=O)Nc1ccc(S(=O)(=O)Nc2ncccn2)cc1	4	-3	21	101	17	3
CCc1ccccc1NC(=O)c1nnn(CC(=O)Nc2cccc(C)c2C)c1N	2	7	1	88	-5	17
Nc1nn2cc(-c3ccc(Br)cc3)nc2c2ccccc12	-5	65*	2	/	-6	-4
CCn1c(O)c(N=NC(=O)CNC(=O)/C=C/c2ccccc2)c2ccccc21	/	8	/	/	/	/
Cc1oc(C)c(C(=O)O)c1C(=O)O	-7	0	-4	/	-9	2
SMILES	FXIa inh 1536	AHR activator	Thrombin inh	STAT3 activator	hK5 inh	FXIIa inh 1536
CC(=O)NS(=O)(=O)c1ccc(NC(=S)NC(=O)c2ccco2)cc1	18	4	1	103	4	43*
Cc1ccccc1Cn1cc(NC(=O)c2cc(C3CC3)on2)cn1	0	74*	-8	/	-3	4
COc1ccccc1/C=C/C(=O)N1CCN(S(=O)(=O)c2cccs2)CC1	/	4	/	/	/	/
O=C(Nc1ccc(Cl)c(Cl)c1)Nc1nccs1	0	59*	-4	/	0	10
O=C(NCc1ccccc1)c1cccnc1N1CCOCC1	2	4	10	103	72*	-8
CCOC(=O)N/N=C/c1cccc(Cl)c1Cl	8	30	1	95	-8	13
Cc1ccc([N+](=O)[O-])cc1NC(=S)NCCc1ccccc1	/	52*	/	/	/	/
Cc1ccc(NC(=S)NCc2ccc3c(c2)cc(C)n3C)c(C)c1	-4	-1	-13	102	-2	4
COc1ccc(CCNc2nc(-c3sc(C)nc3C)cs2)cc1OC	8	52*	-1	75	-15	28
CCN(CC)CC(=O)Nc1c2c(nc3ccccc13)N(C)CC2	/	24	/	/	/	/
O=C(CNc1ccccc1)N/N=C/c1ccc2c(c1)OCO2	5	53*	-1	91	-27	6
C=CCc1cc(C)cc(C)c1OCCn1cncn1	-2	59*	-1	99	-5	8
O=C(COc1cccc2c1CCNC2=O)Nc1cccc(F)c1	/	49*	/	/	/	/
CC(=O)c1c(C)oc2c1cc(O)c1ccccc12	-1	20	0	/	-3	5
O=C(Nc1ccccc1)N1CCCC(c2nc(-c3cccs3)no2)C1 (stereo unspecified)	-2	70*	1	100	3	0
O=C(/C=C/c1ccccc1Cl)Nc1cccnc1	/	52*	/	/	/	/
O=C(Cn1c(C(F)(F)F)nc2ccccc21)N/N=C/c1ccco1	-5	1	-11	100	2	4
O=C(N/N=C/c1c[nH]c2ccccc12)c1cccc(O)c1	/	8	/	/	/	/
CCOC(=O)[C@@H]1[C@H]2COc3ccccc3[C@H]2N2C(=O)N(c3ccc(Br)cc3)C(=O)[C@]12C	/	3	/	/	/	/
Cc1cc(-n2ccnc2)n2c(nc3ccccc32)c1C#N	14	3	16	102	24	106*
COc1ccc(CNc2nc3ccccc3n2C)c(OC)c1	-1	26	-12	97	4	10
CCn1cc(Br)c(C(=O)Nc2ccc(F)c(Cl)c2)n1	4	51*	8	99	-20	10
O=c1oc2ccccc2cc1-c1cn2cccnc2n1	-12	16	-7	77	-50	-9
Cc1cccc(C)c1OCC(O)CN (stereo unspecified)	11	-2	19	105	52*	6
CC(=O)c1cccc(NC(=O)C2C3C=CC(C3)C2C(=O)O)c1 (stereo unspecified)	2	1	-5	100	4	11
SMILES	FXIa inh 1536	AHR activator	Thrombin inh	STAT3 activator	hK5 inh	FXIIa inh 1536
COC(=O)c1c(NC(=O)CN2CCC(C)CC2)c2c(C)cccc2n1C	0	/	-8	105	-27	7
Nc1c(-c2ccccc2)c(CSc2nc3ccccc3[nH]2)nn1-c1ccc(Cl)cc1	14	2	17	100	62*	33
O=C(C1CCN(S(=O)(=O)c2cnc[nH]2)CC1)N1CCN(c2ccc([N+](=O)[O-])cc2)CC1	/	0	/	/	/	/
C=C(C)COc1ccc(-c2[nH]ncc2Oc2cccc(OC)c2)c(O)c1	2	13	20	104	63*	29
CSc1nc(-c2ccccc2)nc2[nH]ccc(=O)c12	/	/	/	80	/	/
Cc1ccc(C)c(CNc2ccc(S(=O)(=O)N3CCCCC3)cc2)c1	/	-2	/	/	/	/
O=C(Nc1ccc2nn(-c3ccccc3)nc2c1)c1ccco1	6	33	-2	94	-9	11
